According to ChEMBL document CHEMBL5724801, “EUbOPEN Chemogenomics Library - Multiplex” (2024):
Where “and” joins values, the source holds several entries; their conditions need not be identical. Identical values can stand only once.

Test system: HEK-293T
Test: Multiplex assay against HEK293T
Type: toxicity, cell-based
Conditions: human
In short: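 Imaging took place on a CQ1 microscope at 37°C and 5% CO2 once compound had been added to live cells stained at seeding with Hoechst33342, BioTracker Green Microtubule Cytoskeleton Dye, MitoTracker Red and Annexin V Alexa Fluor 680. CellPathfinder machine-learning gating classed cells as Hoechst high-intensity objects or normal cells, classed normal cells as having healthy, pyknosed or fragmented nuclei, and classed pyknosed cells as mitotic or apoptotic. Tubulin, mitochondrial-mass and membrane-permeability phenotypes are per cents of the healthy-nucleus cells.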

[1] = 12 h, 1 µM, compound concentration 1 uM
[2] = 12 h, 10 µM, compound concentration 10 uM
[3] = 24 h, 1 µM, compound concentration 1 uM
[4] = 24 h, 10 µM, compound concentration 10 uM
[5] = 48 h, 1 µM, compound concentration 1 uM
[6] = 48 h, 10 µM, compound concentration 10 uM

SMILES: CC(C)(C)c1ccc(CSc2cnn(C(C)(C)C)c(=O)c2Cl)cc1 [PYRIDABEN]
- Population Apoptotic (%) [1]: 51% and 28%
- Population Fragmented Nuclei (%) [1]: 7% and 6%
- Population Healthy Nuclei (%) [1]: 78% and 83%
- Population Hoechst High Intensity Objects (%) [1]: 12% and 8%
- Population Membrane Permeable-Phenotype (%) [1]: 0%
- Population Mitochondria Different-Phenotype (%) [1]: 51% and 63%
- Population Mitotic Cells (%) [1]: 48% and 71%
- Population Normal (%) [1]: 87% and 91%
- Population Pyknosed Nuclei (%) [1]: 14% and 10%
- Population Tubulin-Different-Phenotype (%) [1]: 34% and 30%
- Total Cell Count [1]: 299 and 306
- Population Apoptotic (%) [2]: 56% and 62%
- Population Fragmented Nuclei (%) [2]: 6% and 8%
- Population Healthy Nuclei (%) [2]: 77% and 74%
- Population Hoechst High Intensity Objects (%) [2]: 11% and 17%
- Population Membrane Permeable-Phenotype (%) [2]: 0%
- Population Mitochondria Different-Phenotype (%) [2]: 75% and 81%
- Population Mitotic Cells (%) [2]: 44% and 37%
- Population Normal (%) [2]: 88% and 82%
- Population Pyknosed Nuclei (%) [2]: 15% and 16%
- Population Tubulin-Different-Phenotype (%) [2]: 55% and 38%
- Total Cell Count [2]: 359 and 236
- Population Apoptotic (%) [3]: 33% and 35%
- Population Fragmented Nuclei (%) [3]: 7%
- Population Healthy Nuclei (%) [3]: 80% and 83%
- Population Hoechst High Intensity Objects (%) [3]: 9% and 8%
- Population Membrane Permeable-Phenotype (%) [3]: 0%
- Population Mitochondria Different-Phenotype (%) [3]: 37% and 43%
- Population Mitotic Cells (%) [3]: 66% and 64%
- Population Normal (%) [3]: 90% and 91%
- Population Pyknosed Nuclei (%) [3]: 11% and 8%
- Population Tubulin-Different-Phenotype (%) [3]: 27% and 22%
- Total Cell Count [3]: 373 and 370
- Population Apoptotic (%) [4]: 44% and 46%
- Population Fragmented Nuclei (%) [4]: 7% and 8%
- Population Healthy Nuclei (%) [4]: 79% and 70%
- Population Hoechst High Intensity Objects (%) [4]: 10% and 23%
- Population Membrane Permeable-Phenotype (%) [4]: 0%
- Population Mitochondria Different-Phenotype (%) [4]: 68% and 65%
- Population Mitotic Cells (%) [4]: 55% and 53%
- Population Normal (%) [4]: 89% and 76%
- Population Pyknosed Nuclei (%) [4]: 12% and 21%
- Population Tubulin-Different-Phenotype (%) [4]: 52% and 25%
- Total Cell Count [4]: 386 and 252
- Population Apoptotic (%) [5]: 19% and 30%
- Population Fragmented Nuclei (%) [5]: 11% and 9%
- Population Healthy Nuclei (%) [5]: 80% and 84%
- Population Hoechst High Intensity Objects (%) [5]: 5% and 4%
- Population Membrane Permeable-Phenotype (%) [5]: 0%
- Population Mitochondria Different-Phenotype (%) [5]: 25% and 21%
- Population Mitotic Cells (%) [5]: 80% and 69%
- Population Normal (%) [5]: 94% and 95%
- Population Pyknosed Nuclei (%) [5]: 7% and 6%
- Population Tubulin-Different-Phenotype (%) [5]: 14% and 13%
- Total Cell Count [5]: 585 and 522
- Population Apoptotic (%) [6]: 48% and 64%
- Population Fragmented Nuclei (%) [6]: 8% and 13%
- Population Healthy Nuclei (%) [6]: 79% and 71%
- Population Hoechst High Intensity Objects (%) [6]: 11% and 14%
- Population Membrane Permeable-Phenotype (%) [6]: 0%
- Population Mitochondria Different-Phenotype (%) [6]: 59% and 48%
- Population Mitotic Cells (%) [6]: 51% and 35%
- Population Normal (%) [6]: 88% and 85%
- Population Pyknosed Nuclei (%) [6]: 12% and 14%
- Population Tubulin-Different-Phenotype (%) [6]: 43% and 28%
- Total Cell Count [6]: 424 and 290

SMILES: COc1ccc(Cl)cc1[C@]1(F)C(=O)Nc2cc(C(F)(F)F)ccc21 [FLINDOKALNER]
- Population Apoptotic (%) [1]: 8.33% and 8.73%
- Population Fragmented Nuclei (%) [1]: 2.3% and 5.16%
- Population Hoechst High Intensity Objects (%) [1]: 0%
- Population Membrane Permeable-Phenotype (%) [1]: 0.56% and 0%
- Population Mitochondria Different-Phenotype (%) [1]: 45.76% and 33.33%
- Population Mitotic Cells (%) [1]: 91.67% and 91.27%
- Population Normal (%) [1]: 100%
- Population Pyknosed Nuclei (%) [1]: 39.47% and 81.29%
- Total Cell Count [1]: 304 and 155
- Population Apoptotic (%) [2]: 11.41% and 18.18%
- Population Fragmented Nuclei (%) [2]: 2.47% and 3.73%
- Population Hoechst High Intensity Objects (%) [2]: 0.54% and 0%
- Population Membrane Permeable-Phenotype (%) [2]: 0.48% and 0%
- Population Mitochondria Different-Phenotype (%) [2]: 38.16% and 26.32%
- Population Mitotic Cells (%) [2]: 88.59% and 81.82%
- Population Normal (%) [2]: 99.46% and 100%
- Population Pyknosed Nuclei (%) [2]: 40.82% and 82.09%
- Total Cell Count [2]: 367 and 134
- Population Apoptotic (%) [3]: 16.18% and 15.32%
- Population Fragmented Nuclei (%) [3]: 1.01% and 6.17%
- Population Hoechst High Intensity Objects (%) [3]: 0%
- Population Membrane Permeable-Phenotype (%) [3]: 3.37% and 0%
- Population Mitochondria Different-Phenotype (%) [3]: 17.98% and 10.71%
- Population Mitotic Cells (%) [3]: 83.82% and 84.68%
- Population Normal (%) [3]: 100%
- Population Pyknosed Nuclei (%) [3]: 27.36% and 76.54%
- Population Tubulin-Different-Phenotype (%) [3]: 11.8% and 10.71%
- Population Apoptotic (%) [4]: 13.79% and 23.64%
- Population Fragmented Nuclei (%) [4]: 2.57% and 5.62%
- Population Healthy Nuclei (%) [4]: 68.77% and 25.62%
- Population Hoechst High Intensity Objects (%) [4]: 0.2% and 0%
- Population Membrane Permeable-Phenotype (%) [4]: 0.86% and 0%
- Population Mitochondria Different-Phenotype (%) [4]: 23.28% and 12.2%
- Population Mitotic Cells (%) [4]: 86.21% and 76.36%
- Population Normal (%) [4]: 99.8% and 100%
- Population Pyknosed Nuclei (%) [4]: 28.66% and 68.75%
- Population Fragmented Nuclei (%) [5]: 2.21% and 2.93%
- Population Healthy Nuclei (%) [5]: 85.07% and 54.63%
- Population Hoechst High Intensity Objects (%) [5]: 0%
- Population Membrane Permeable-Phenotype (%) [5]: 4.29% and 2.68%
- Population Mitochondria Different-Phenotype (%) [5]: 14.16% and 20.54%
- Population Mitotic Cells (%) [5]: 96% and 72.41%
- Population Normal (%) [5]: 100%
- Population Apoptotic (%) [6]: 9.02% and 19.67%
- Population Fragmented Nuclei (%) [6]: 2.19% and 4.66%
- Population Healthy Nuclei (%) [6]: 86.19% and 63.73%
- Population Hoechst High Intensity Objects (%) [6]: 0% and 0.52%
- Population Membrane Permeable-Phenotype (%) [6]: 7.07% and 1.63%
- Population Mitochondria Different-Phenotype (%) [6]: 21.1% and 21.95%
- Population Mitotic Cells (%) [6]: 90.98% and 80.33%
- Population Normal (%) [6]: 100% and 99.48%
- Population Pyknosed Nuclei (%) [6]: 11.62% and 31.61%

SMILES: CCOc1ccccc1C(=O)NCC1(N2CCN(CC)CC2)CCCCC1
- Population Apoptotic (%) [1]: 17.61% and 11.57%
- Population Fragmented Nuclei (%) [1]: 1.59% and 5.52%
- Population Hoechst High Intensity Objects (%) [1]: 0%
- Population Membrane Permeable-Phenotype (%) [1]: 0.66% and 6.25%
- Population Mitotic Cells (%) [1]: 82.39% and 88.43%
- Population Normal (%) [1]: 100%
- Population Pyknosed Nuclei (%) [1]: 50.48% and 83.45%
- Population Tubulin-Different-Phenotype (%) [1]: 10.6% and 18.75%
- Total Cell Count [1]: 315 and 145
- Population Apoptotic (%) [2]: 15.84% and 21.31%
- Population Fragmented Nuclei (%) [2]: 1.84% and 5.41%
- Population Healthy Nuclei (%) [2]: 36.2% and 12.16%
- Population Hoechst High Intensity Objects (%) [2]: 0% and 0.67%
- Population Membrane Permeable-Phenotype (%) [2]: 0.85% and 0%
- Population Mitochondria Different-Phenotype (%) [2]: 25.42% and 50%
- Population Mitotic Cells (%) [2]: 84.16% and 78.69%
- Population Normal (%) [2]: 100% and 99.33%
- Population Pyknosed Nuclei (%) [2]: 61.96% and 82.43%
- Population Tubulin-Different-Phenotype (%) [2]: 38.14% and 77.78%
- Total Cell Count [2]: 326 and 149
- Population Apoptotic (%) [3]: 13.73% and 14.84%
- Population Fragmented Nuclei (%) [3]: 1% and 7.69%
- Population Hoechst High Intensity Objects (%) [3]: 0.2% and 0.59%
- Population Membrane Permeable-Phenotype (%) [3]: 2.05% and 0%
- Population Mitochondria Different-Phenotype (%) [3]: 24.34% and 10.71%
- Population Mitotic Cells (%) [3]: 86.27% and 85.16%
- Population Normal (%) [3]: 99.8% and 99.41%
- Population Pyknosed Nuclei (%) [3]: 30.66% and 75.74%
- Population Tubulin-Different-Phenotype (%) [3]: 21.41% and 10.71%
- Total Cell Count [3]: 500 and 170
- Population Apoptotic (%) [4]: 40.41% and 45.37%
- Population Fragmented Nuclei (%) [4]: 1.63% and 6.29%
- Population Hoechst High Intensity Objects (%) [4]: 0%
- Population Membrane Permeable-Phenotype (%) [4]: 1.45% and 0%
- Population Mitochondria Different-Phenotype (%) [4]: 39.49% and 42.31%
- Population Mitotic Cells (%) [4]: 59.59% and 54.63%
- Population Normal (%) [4]: 100%
- Population Pyknosed Nuclei (%) [4]: 34.03% and 75.52%
- Population Tubulin-Different-Phenotype (%) [4]: 64.13% and 73.08%
- Total Cell Count [4]: 429 and 143
- Population Fragmented Nuclei (%) [5]: 1.56% and 2.66%
- Population Healthy Nuclei (%) [5]: 84.02% and 40.96%
- Population Hoechst High Intensity Objects (%) [5]: 0%
- Population Membrane Permeable-Phenotype (%) [5]: 5.34% and 1.3%
- Population Mitochondria Different-Phenotype (%) [5]: 24.83% and 45.45%
- Population Mitotic Cells (%) [5]: 94.59% and 81.13%
- Population Normal (%) [5]: 100%
- Population Apoptotic (%) [6]: 21.8% and 42.22%
- Population Fragmented Nuclei (%) [6]: 2.46% and 4.08%
- Population Healthy Nuclei (%) [6]: 79.37% and 50%
- Population Hoechst High Intensity Objects (%) [6]: 0.14% and 1.01%
- Population Membrane Permeable-Phenotype (%) [6]: 3.96% and 3.06%
- Population Mitochondria Different-Phenotype (%) [6]: 67.81% and 74.49%
- Population Mitotic Cells (%) [6]: 78.2% and 57.78%
- Population Normal (%) [6]: 99.86% and 98.99%
- Population Pyknosed Nuclei (%) [6]: 18.17% and 45.92%
